Measurements from ChEMBL document CHEMBL1150419, “Structure-activity relationships of a peptide inhibitor of the human FcRn:human IgG interaction” (Bioorg Med Chem, 2008).

What was measured:
[1] = biological target: T1, IgG receptor FcRn large subunit p51 (Homo sapiens, UniProt P55899); test: Inhibition of human IgG binding to soluble human FcRn by ELISA
Procedure, shortened: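 Biotinylated soluble human FcRn immobilized on neutravidin plates, incubated with hIgG (3 nM, constant) and peptide at varying concentrations for 2 h at 37 °C. After washing, bound hIgG detected with peroxidase-conjugated hIgG-specific Fab fragments.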

[2] = biological target: T1, IgG receptor FcRn large subunit p51; test: Binding affinity to human FcRn at pH 6 by surface plasmon resonance assay
Procedure, shortened: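 Soluble human FcRn coupled to the dextran surface of a CM5 chip; peptide dilutions flowed over the chip. The equilibrium response at each dilution was plotted against concentration and fitted to a steady-state affinity model to give Kd.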

T1 sequence (P55899 whole entry, the tested form may be a part): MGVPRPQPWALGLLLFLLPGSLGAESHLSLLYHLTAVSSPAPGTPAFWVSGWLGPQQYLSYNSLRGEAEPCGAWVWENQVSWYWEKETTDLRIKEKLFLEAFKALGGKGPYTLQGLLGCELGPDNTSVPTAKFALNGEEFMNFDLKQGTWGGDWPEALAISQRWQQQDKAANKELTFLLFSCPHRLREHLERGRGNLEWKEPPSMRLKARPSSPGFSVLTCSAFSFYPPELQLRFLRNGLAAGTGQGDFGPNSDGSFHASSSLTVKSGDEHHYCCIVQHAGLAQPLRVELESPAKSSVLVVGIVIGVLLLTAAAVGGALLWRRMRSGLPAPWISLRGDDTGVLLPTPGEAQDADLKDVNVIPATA

IC50 [1] [µM]	Kd [2] [µM]	SMILES
16	230	CC(C)C[C@@H](C(=O)N[C@@H](Cc1ccc(O)cc1)C(=O)N1CCC[C@H]1C(=O)N[C@@H](CS)C(=O)O)N(C)C(=O)CN(C)C(=O)CNC(=O)[C@H](CCc1ccccc1)NC(=O)[C@H](Cc1cnc[nH]1)NC(=O)CNC(=O)[C@@H](NC(=O)[C@@H](NC(=O)[C@H](Cc1ccccc1)NC(=O)[C@H](CCCNC(=N)N)NC(=O)[C@@H](N)CCC(N)=O)C(C)(C)S)[C@@H](C)O
> 125	230	CC(C)C[C@H](NC(=O)CNC(=O)CNC(=O)[C@H](Cc1ccc(C(C)(C)C)cc1)NC(=O)[C@H](Cc1cnc[nH]1)NC(=O)CNC(=O)[C@@H](NC(=O)[C@@H](NC(=O)[C@H](Cc1ccccc1)NC(=O)[C@H](CCCNC(=N)N)NC(=O)[C@@H](N)CCC(N)=O)C(C)(C)S)[C@@H](C)O)C(=O)N[C@@H](Cc1ccc(O)cc1)C(=O)N1CCC[C@H]1C(=O)N[C@@H](CS)C(=O)O
> 125	> 250	CC(C)C[C@H](NC(=O)CNC(=O)CNC(=O)[C@@H]1Cc2ccccc2CN1C(=O)[C@H](Cc1cnc[nH]1)NC(=O)CNC(=O)[C@@H](NC(=O)[C@@H](NC(=O)[C@H](Cc1ccccc1)NC(=O)[C@H](CCCNC(=N)N)NC(=O)[C@@H](N)CCC(N)=O)C(C)(C)S)[C@@H](C)O)C(=O)N[C@@H](Cc1ccc(O)cc1)C(=O)N1CCC[C@H]1C(=O)N[C@@H](CS)C(=O)N[C@@H](CC(N)=O)C(=O)NCC(=O)N1CCC[C@H]1C(=O)O
90	11	CC(C)C[C@H](NC(=O)CNC(=O)CNC(=O)[C@H](Cc1ccc2ccccc2c1)NC(=O)[C@H](Cc1cnc[nH]1)NC(=O)CNC(=O)[C@@H](NC(=O)[C@@H](NC(=O)[C@H](Cc1ccccc1)NC(=O)[C@H](CCCN=C(N)N)NC(=O)[C@@H](N)CCC(N)=O)C(C)(C)S)[C@@H](C)O)C(=O)N[C@@H](Cc1ccc(O)cc1)C(=O)N1CCC[C@H]1C(=O)N[C@@H](CS)C(=O)N[C@@H](CC(N)=O)C(=O)NCC(=O)N1CCC[C@H]1C(=O)O
2.4	0.48	CC(C)C[C@H](NC(=O)C(C)(C)NC(=O)CNC(=O)[C@H](Cc1ccccc1)NC(=O)[C@H](Cc1cnc[nH]1)NC(=O)CNC(=O)[C@@H](NC(=O)[C@@H](NC(=O)[C@H](Cc1ccccc1)NC(=O)[C@H](CCCNC(=N)N)NC(=O)[C@@H](N)CCC(N)=O)C(C)(C)S)[C@@H](C)O)C(=O)N[C@@H](Cc1ccc(O)cc1)C(=O)N1CCC[C@H]1C(=O)N[C@@H](CS)C(=O)N[C@@H](CC(N)=O)C(=O)NCC(=O)N1CCC[C@H]1C(=O)O
60	19	CC(C)C[C@H](NC(=O)CNC(=O)CNC(=O)[C@H](Cc1cccnc1)NC(=O)[C@H](Cc1cnc[nH]1)NC(=O)CNC(=O)[C@@H](NC(=O)[C@@H](NC(=O)[C@H](Cc1ccccc1)NC(=O)[C@H](CCCN=C(N)N)NC(=O)[C@@H](N)CCC(N)=O)C(C)(C)S)[C@@H](C)O)C(=O)N[C@@H](Cc1ccc(O)cc1)C(=O)N1CCC[C@H]1C(=O)N[C@@H](CS)C(=O)N[C@@H](CC(N)=O)C(=O)NCC(=O)N1CCC[C@H]1C(=O)O
32	230	CC(C)C[C@H](NC(=O)CNC(=O)CNC(=O)[C@@H](NC(=O)[C@H](Cc1cnc[nH]1)NC(=O)CNC(=O)[C@@H](NC(=O)[C@@H](NC(=O)[C@H](Cc1ccccc1)NC(=O)[C@H](CCCN=C(N)N)NC(=O)[C@@H](N)CCC(N)=O)C(C)(C)S)[C@@H](C)O)C(c1ccccc1)c1ccccc1)C(=O)N[C@@H](Cc1ccc(O)cc1)C(=O)N1CCC[C@H]1C(=O)N[C@@H](CS)C(=O)O
8.1	0.83	CC(C)C[C@H](NC(=O)[C@@H](CCCN=C(N)N)NC(=O)CNC(=O)[C@H](Cc1ccccc1)NC(=O)[C@H](Cc1cnc[nH]1)NC(=O)CNC(=O)[C@@H](NC(=O)[C@@H](NC(=O)[C@H](Cc1ccccc1)NC(=O)[C@H](CCCN=C(N)N)NC(=O)[C@@H](N)CCC(N)=O)C(C)(C)S)[C@@H](C)O)C(=O)N[C@@H](Cc1ccc(O)cc1)C(=O)N1CCC[C@H]1C(=O)N[C@@H](CS)C(=O)N[C@@H](CC(N)=O)C(=O)NCC(=O)N1CCC[C@H]1C(=O)O
100	18	COc1ccc(C[C@H](NC(=O)[C@H](Cc2cnc[nH]2)NC(=O)CNC(=O)[C@@H](NC(=O)[C@@H](NC(=O)[C@H](Cc2ccccc2)NC(=O)[C@H](CCCN=C(N)N)NC(=O)[C@@H](N)CCC(N)=O)C(C)(C)S)[C@@H](C)O)C(=O)NCC(=O)NCC(=O)N[C@@H](CC(C)C)C(=O)N[C@@H](Cc2ccc(O)cc2)C(=O)N2CCC[C@H]2C(=O)N[C@@H](CS)C(=O)N[C@@H](CC(N)=O)C(=O)NCC(=O)N2CCC[C@H]2C(=O)O)cc1
4.1	0.67	Cc1cccc(C[C@H](NC(=O)[C@H](Cc2cnc[nH]2)NC(=O)CNC(=O)[C@@H](NC(=O)[C@@H](NC(=O)[C@H](Cc2ccccc2)NC(=O)[C@H](CCCN=C(N)N)NC(=O)[C@@H](N)CCC(N)=O)C(C)(C)S)[C@@H](C)O)C(=O)NCC(=O)NCC(=O)N[C@@H](CC(C)C)C(=O)N[C@@H](Cc2ccc(O)cc2)C(=O)N2CCC[C@H]2C(=O)N[C@@H](CS)C(=O)N[C@@H](CC(N)=O)C(=O)NCC(=O)N2CCC[C@H]2C(=O)O)c1
3.7	230	CC(C)C[C@H](NC(=O)CNC(=O)CNC(=O)[C@H](Cc1cccc(Cl)c1)NC(=O)[C@H](Cc1cnc[nH]1)NC(=O)CNC(=O)[C@@H](NC(=O)[C@@H](NC(=O)[C@H](Cc1ccccc1)NC(=O)[C@H](CCCNC(=N)N)NC(=O)[C@@H](N)CCC(N)=O)C(C)(C)S)[C@@H](C)O)C(=O)N[C@@H](Cc1ccc(O)cc1)C(=O)N1CCC[C@H]1C(=O)N[C@@H](CS)C(=O)O
1	0.2	Cc1ccccc1C[C@H](NC(=O)[C@H](Cc1cnc[nH]1)NC(=O)CNC(=O)[C@@H](NC(=O)[C@@H](NC(=O)[C@H](Cc1ccccc1)NC(=O)[C@H](CCCNC(=N)N)NC(=O)[C@@H](N)CCC(N)=O)C(C)(C)S)[C@@H](C)O)C(=O)NCC(=O)NCC(=O)N[C@@H](CC(C)C)C(=O)N[C@@H](Cc1ccc(O)cc1)C(=O)N1CCC[C@H]1C(=O)N[C@@H](CS)C(=O)N[C@@H](CC(N)=O)C(=O)NCC(=O)N1CCC[C@H]1C(=O)O
80	7.8	CC(C)C[C@H](NC(=O)CNC(=O)CNC(=O)[C@H](CCc1ccccc1)NC(=O)[C@H](Cc1cnc[nH]1)NC(=O)CNC(=O)[C@@H](NC(=O)[C@@H](NC(=O)[C@H](Cc1ccccc1)NC(=O)[C@H](CCCNC(=N)N)NC(=O)[C@@H](N)CCC(N)=O)C(C)(C)S)[C@@H](C)O)C(=O)N[C@@H](Cc1ccc(O)cc1)C(=O)N1CCC[C@H]1C(=O)N[C@@H](CS)C(=O)N[C@@H](CC(N)=O)C(=O)NCC(=O)N1CCC[C@H]1C(=O)O
> 125	230	CC(C)C[C@H](NC(=O)CNC(=O)CNC(=O)[C@H](Cc1ccccc1)NC(=O)[C@H](Cc1cnc[nH]1)NC(=O)CNC(=O)[C@@H](NC(=O)[C@H](CS)NC(=O)[C@H](Cc1ccccc1)NC(=O)[C@H](CCCNC(=N)N)NC(=O)[C@@H](N)CCC(N)=O)[C@@H](C)O)C(=O)N[C@@H](Cc1ccccc1)C(=O)N1CCC[C@H]1C(=O)N[C@@H](CS)C(=O)N[C@@H](CC(N)=O)C(=O)NCC(=O)N1CCC[C@H]1C(=O)O
> 125	> 250	CC(C)C[C@H](NC(=O)CNC(=O)CNC(=O)[C@@H](NC(=O)[C@H](Cc1cnc[nH]1)NC(=O)CNC(=O)[C@@H](NC(=O)[C@@H](NC(=O)[C@H](Cc1ccccc1)NC(=O)[C@H](CCCN=C(N)N)NC(=O)[C@@H](N)CCC(N)=O)C(C)(C)S)[C@@H](C)O)c1ccccc1)C(=O)N[C@@H](Cc1ccc(O)cc1)C(=O)N1CCC[C@H]1C(=O)N[C@@H](CS)C(=O)N[C@@H](CC(N)=O)C(=O)NCC(=O)N1CCC[C@H]1C(=O)O
